Bioassay records deposited in PubChem BioAssay by Broad Institute.
This is a sample that favours compounds with a hit; in the whole collection about 2.9% have one here.
FGF22 binding: shifts melting point of recombinant human FGF22. hit rate 1.5% among 340,000. recombinant FGF22 thermal shift, SYPRO orange fluorescence; percent of sucrose octasulfate shift, DMSO zero. activity (Tm shift, normalised), % at 9.99 µM. Q9HCT0;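 active means mean Tm shift, scaled 0 neutral to 100 positive control, at about 1.3% or above, every replicate too, limit read from the data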
Target sequence (Q9HCT0 whole entry, looked up): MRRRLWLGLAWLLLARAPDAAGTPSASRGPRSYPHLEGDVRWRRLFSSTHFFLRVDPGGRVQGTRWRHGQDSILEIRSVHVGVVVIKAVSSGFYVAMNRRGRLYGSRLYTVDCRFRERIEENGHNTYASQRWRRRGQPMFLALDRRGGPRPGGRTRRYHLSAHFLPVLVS
Vif inh: blocks HIV Vif function | hit rate 0.35% among 340,000 | HEK293T cells, Vif self-association by quenched fluorescence, imaging, 24 h | inhibition, % at 7.49 µM | AID 602346; in the data active means inhibition above about 50%, passing the limit was not always enough
Ecoli rRNA inh: selective bacterial rRNA inhibition in E. coli; E. coli WT GFP vs humanized-ribosome RFP mutants, fluorescence, 24 h; active compounds read low; DMSO median 0, no signal -100; hit rate 1.6% among 350,000; GFP signal change (wild-type ribosome), % (no concentration beside the values);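 active means significant combined selectivity score with lowered wild-type GFP, culture density cut under 30%, mutant RFP and density less affected; inactive means any of these conditions unmet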
Cneo AK release: causes C. neoformans cell lysis; adenylate kinase release luminescence, 4 h; normalised: neutral wells 0, clomiphene wells 100; lysis activity, % at 15 µM; hit rate 0.2% among 360,000; AID 651654;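 active means mean lysis activity across replicates of at least 80%, whatever share of replicates individually reach that level; inactive means mean lysis activity below 80%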
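Assay system: Cryptococcus neoformans yeast cells / Dosing: single-point compound dose / Timing: 4 h at 37 °C static, read 1 h later / Measured by: luminescence of released adenylate kinase using an AK detection reagent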
PGC1a acetyl inh: lowers PGC1a acetylation signal in U2OS cells. AlphaScreen anti-acetyl-lysine; with virally co-expressed GCN5 acetyltransferase. inhibition, % at 15.6 µM. hit rate 0.17% among 350,000;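 active means every replicate shows inhibition of at least 40%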;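 further: 0% = neutral control wells and 100% = positive control wells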
PglD DTNB: PglD (C. jejuni) enzyme inhibition; hit rate 0.098% among 360,000; inhibition, % at 12.5 µM; purified PglD enzyme, DTNB colorimetric CoA detection; in the data active means inhibition above about 16%, passing the limit was not always enough
Starred values were filed as active, the others as inactive.

What do the screens show for `O=[N+]([O-])c1ccccc1CCl`?
FGF22 binding: 0.1; Vif inh: -2.9; Ecoli rRNA inh: 10.1; Cneo AK release: 0.9; PGC1a acetyl inh: 0.8; PglD DTNB: 3.7

What do the screens show for `COc1cc(C(O)CN)ccc1O` (configuration not stated)?
FGF22 binding: -0.1; Vif inh: -5.7; Ecoli rRNA inh: 9.1; Cneo AK release: 2.6; PGC1a acetyl inh: 8.6; PglD DTNB: -0.5

How did CCOCCN1CCC(OC(C)=O)C(C)C1 (configuration not stated) do in these assays?
Vif inh: -1.5; Cneo AK release: 2.6; PGC1a acetyl inh: 41.8*

What do the screens show for `Cc1ccc(-c2nc3ccccc3c(=O)n2-c2ccncc2)cc1`?
Vif inh: -2.8

How did COc1cc(C(O)CNC(C)C)cc(F)c1OC (configuration not stated) do in these assays?
FGF22 binding: 0.2; Vif inh: 55.2*; Ecoli rRNA inh: 24.7; Cneo AK release: 1.4; PglD DTNB: 0.2

Results for C[C@@H]1O[C@@H](O[C@@H]2C=C3CCC4C(CC[C@]5(C)[C@@H](c6ccc(=O)oc6)CC[C@]45O)[C@@]3(C)CC2)[C@H](O)[C@H](O)[C@H]1O (some centres not stated) ?
FGF22 binding: 0.0; Vif inh: -28.2; Cneo AK release: -2.8; PGC1a acetyl inh: 60.1*; PglD DTNB: -0.8

What do the screens show for `O=C(Cc1ccccn1)N1CCCCN2[C@H](CO)[C@H](c3ccc(C#Cc4ccccc4)cc3)[C@@H]2C1`?
FGF22 binding: 0.4; Ecoli rRNA inh: -10.0; Cneo AK release: 42.8; PGC1a acetyl inh: -2.5; PglD DTNB: -0.2

What do the screens show for `CC(=O)OC1C(O)C(C)OC(OC2C(OC(=O)C3CCC4C(C3)OC3(CC(OC(=O)/C=C/c5ccccc5)C(C)CO3)C43CO3)OC(C)C(O)C2OC(C)=O)C1O` (configuration not stated)?
FGF22 binding: -0.2; Vif inh: 5.5; PGC1a acetyl inh: 77.7*

How did O=C1CCN(C(=O)Cc2ccccc2[N+](=O)[O-])CC1 do in these assays?
FGF22 binding: 43.7*; Vif inh: 8.0; Ecoli rRNA inh: 25.5; PGC1a acetyl inh: 6.9

What do the screens show for `O=C(Cc1ccccc1)N1CCCCN2[C@H](C1)[C@H](c1ccc(C#Cc3ccccc3)cc1)[C@@H]2CO`?
FGF22 binding: -0.4; Ecoli rRNA inh: 1.9; Cneo AK release: -1.3; PGC1a acetyl inh: 6.0; PglD DTNB: 8.4

Results for COC(=O)[C@@H]1[C@@H](CO)[C@@H]2Cn3c(ccc(C4=CCCCC4)c3=O)[C@H]1N2CC1CCCC1 ?
Ecoli rRNA inh: -1.9; Cneo AK release: -7.4; PglD DTNB: 1.0

What do the screens show for `CC(=O)OC1(C)CC(C)C(=O)C(C(O)CC2CC(=O)NC(=O)C2)C1` (configuration not stated)?
FGF22 binding: -0.2; Vif inh: -29.1; Cneo AK release: 97.8*; PGC1a acetyl inh: 92.7*; PglD DTNB: -2.6

Results for C[C@@H]1C[C@@H]([C@H](O)CC2CC(=O)NC(=O)C2)C(=O)[C@@H](C)C1 ?
FGF22 binding: 0.1; Vif inh: -24.2; Ecoli rRNA inh: 6.5; Cneo AK release: -4.9; PGC1a acetyl inh: 72.7*; PglD DTNB: -2.5

What do the screens show for `C=C1N2CCC(CC2)C1(O)c1ccc(C)c(C)c1` (configuration not stated)?
Vif inh: 51.2*; Cneo AK release: 2.5; PGC1a acetyl inh: 10.7; PglD DTNB: -0.8

How did Cn1cccc1/C=C1\C(=O)NC(=O)N(Cc2ccccc2Cl)C1=O do in these assays?
FGF22 binding: 44.3*; Vif inh: -1.6; Ecoli rRNA inh: 7.4

How did CC(=O)C1C(N2CC2)CC2C3CC=C4CC(O)CCC4(C)C3CCC21C (configuration not stated) do in these assays?
FGF22 binding: 44.1*; Vif inh: 11.4; Ecoli rRNA inh: -11.7; Cneo AK release: -0.6; PGC1a acetyl inh: -27.1; PglD DTNB: -2.0
